How the values were obtained:
[1] = system: Jurkat; experiment: Ratio of IC50 of mutant Jurkat leukemia (JLD) to the IC50 of Jurkat leukemia (JLC sensitive, wild type); format: functional, Homo sapiens
Outline: (§1)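 Jurkat lines were each plated at 3.75 × 10³ per well and grown 4 days with drug: parental JL_C, amsacrine-resistant JL_A and doxorubicin-resistant JL_D. Growth was read by sulforhodamine assay. IC50 is the concentration giving 50% of control cell number. Ratio is IC50 in JL_A or JL_D divided by IC50 in JL_C.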

[2] = system: LLTC cell line; experiment: Inhibitory concentration required to reduce Lewis lung carcinoma cell number to 50% of control cultures; format: functional, cell-based; conditions: Mus musculus
Outline: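 Lewis lung carcinoma cells seeded at 10³ per well and exposed to drug for 4 days. Growth read by sulforhodamine assay; IC50 is the drug concentration (nM) that cuts cell number to 50% of control cultures. Value is the mean of at least two independent determinations done in duplicate; coefficient of variation 7.9–8.5%.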

[3] = system: Jurkat; experiment: Ratio of IC50 of Jurkat leukemia amsacrine (JLA) to the IC50 of Jurkat leukemia (JLC sensitive, wild type); format: functional, Homo sapiens; outline: as §1
[4] = system: Jurkat; experiment: Inhibitory concentration required to reduce human Jurkat leukemia (JLC sensitive, wild type) cell number to 50% of control cultures; format: functional, cell-based
[5] = system: P388; experiment: Inhibitory concentration required to reduce murine p388 leukemia cell number to 50% of control cultures; format: functional, cell-based; conditions: Mus musculus

| Structure (SMILES) | Ratio [1] | IC50 [2] [nM] | Ratio [3] | IC50 [4] [nM] | IC50 [5] [nM] |
| --- | --- | --- | --- | --- | --- |
| CN(C)CCNC(=O)c1cccc2cc3ccc(C(F)(F)F)cc3nc12 | 1 | 1750 | 0.9 | 1350 | 1130 |
| CN(C)CCNC(=O)c1cccc2cc3c(Cl)cccc3nc12 | 1.3 | 258 | 1.25 | 919 | 120 |
| CN(C)CCNC(=O)c1cccc2cc3cc(Br)ccc3nc12 | 1 | 447 | 0.8 | 756 | 87 |
| CN(C)CCNC(=O)c1cccc2cc3cccnc3nc12 | 1.2 | 452 | 1.1 | 1420 | 340 |
| COc1cccc2cc3cccc(C(=O)NCCN(C)C)c3nc12 | 5.6 | 36 | 4.9 | 111 | 26 |
| CN(C)CCNC(=O)c1cccc2cc3cc(C(C)(C)C)ccc3nc12 | 1.2 | 4590 | 1.1 | 4390 | 6300 |
| CN(C)CCNC(=O)c1ccc2nc3c(C(=O)NCCN(C)C)cccc3cc2c1 | 1 | 2830 | 0.6 | 1120 | 890 |
| CN(C)CCNC(=O)c1cccc2cc3cc(O)ccc3nc12 | 3 | 469 | 2.5 | 508 | 170 |
| CN(C)CCNC(=O)c1cccc2cc3cccc(Br)c3nc12 | 4.9 | 6.2 | 3.8 | 26 | 3.8 |
| CN(C)CCNC(=O)c1cccc2c(-c3ccccc3)c3ccccc3nc12 | 1.1 | 1200 | 0.8 | 2700 | 4100 |
| CN(C)CCNC(=O)c1cccc2cc3ccc(F)cc3nc12 | 1.9 | 122 | 1.5 | 455 | 49 |
| CCc1cccc2cc3cccc(C(=O)NCCN(C)C)c3nc12 | 4.4 | 20 | 4.1 | 137 | 18 |
| CN(C)CCNC(=O)c1cccc2cc3cccc(N(C)C)c3nc12 | 0.9 | 4130 | 0.85 | 5710 | 1200 |
| CN(C)CCNC(=O)c1cccc2cc3ccccc3nc12 | 2.3 | 189 | 1.9 | 580 | 98 |
| CN(C)CCNC(=O)c1cccc2cc3cc(C(F)(F)F)ccc3nc12 | 1 | 5950 | 0.8 | 6390 | 8600 |
| COc1cc(NS(C)(=O)=O)ccc1Nc1c2ccccc2nc2ccccc12 [AMSACRINE] | 73.7 | 12 | 84.9 | 37 | 20 |
| CC(C)c1ccc2nc3c(C(=O)NCCN(C)C)cccc3cc2c1 | 1.2 | 5820 | 0.9 | 7000 | 3700 |
| COc1ccc2nc3c(C(=O)NCCN(C)C)cccc3cc2c1 | 1.1 | 810 | 1 | 1590 | 580 |
| Cc1cccc2nc3c(C(=O)NCCN(C)C)cccc3cc12 | 1.05 | 372 | 0.95 | 1060 | 250 |
| CC(C)c1cccc2cc3cccc(C(=O)NCCN(C)C)c3nc12 | 1 | 832 | 1 | 2500 | 650 |

| Structure (SMILES) | Ratio [1] | IC50 [2] [nM] | Ratio [3] | IC50 [4] [nM] | IC50 [5] [nM] |
| --- | --- | --- | --- | --- | --- |
| Cc1ccc2cc3cccc(C(=O)NCCN(C)C)c3nc2c1 | 1.5 | 176 | 1.3 | 625 | 96 |
| CN(C)CCNC(=O)c1cccc2cc3ccc(Br)cc3nc12 | 1.1 | 230 | 0.9 | 446 | 160 |
| CN(C)CCNC(=O)c1cccc2cc3cccc(F)c3nc12 | 5.6 | 21 | 4.5 | 103 | 14 |
| CN(C)CCNC(=O)c1cccc2cc3cc(N(C)C)ccc3nc12 | 1.8 | 1680 | 1.8 | 2480 | 1100 |
| CN(C)CCNC(=O)c1cccc2cc3cccc(C(F)(F)F)c3nc12 | 5 | 17 | 4.4 | 75 | 18 |
| Cc1cccc2cc3cccc(C(=O)NCCN(C)C)c3nc12 | 4.8 | 5.6 | 4.6 | 46 | 6.4 |
| CN(C)CCNC(=O)c1cccc2cc3cc(F)ccc3nc12 | 2.1 | 158 | 1.8 | 424 | 55 |
| CCc1ccc2nc3c(C(=O)NCCN(C)C)cccc3cc2c1 | 1.85 | 346 | 1.55 | 1840 | 240 |
| CN(C)CCNC(=O)c1cccc2cc3cc(-c4ccccc4)ccc3nc12 | 6.5 | 168 | 3 | 240 | 94 |
| Cc1c2ccccc2nc2c(C(=O)NCCN(C)C)cccc12 | 1 | 161 | 0.85 | 436 | 150 |
| COc1ccc2cc3cccc(C(=O)NCCN(C)C)c3nc2c1 | 1.1 | 281 | 1.1 | 580 | 160 |
| Cc1ccc2nc3c(C(=O)NCCN(C)C)cccc3cc2c1 | 1.1 | 735 | 1 | 1350 | 330 |
| CN(C)CCNC(=O)c1cccc2cc3ccc(Cl)cc3nc12 | 1.3 | 156 | 1.1 | 397 | 125 |
| CN(C)CCNC(=O)c1cccc2cc3cc(Cl)ccc3nc12 | 1 | 469 | 0.8 | 753 | 250 |
| CN(C)CCNC(=O)c1cccc2cc3cccc(-c4ccccc4)c3nc12 | 1.4 | 706 | 1.55 | 1660 | 250 |
| CN(C)CCNC(=O)c1cccc2cc3ccc(N(C)C)cc3nc12 | 0.85 | 272 | 0.6 | 212 | 260 |
| CN(C)CCNC(=O)c1cccc2cc3cccc(Cl)c3nc12 | – | 36 | 4.2 | – | 6.5 |
| COc1cccc2c1C(=O)c1c(O)c3c(c(O)c1C2=O)C[C@@](O)(C(=O)CO)C[C@@H]3O[C@H]1C[C@H](N)[C@H](O)[C@H](C)O1 [DOXORUBICIN] | 12.7 | 22 | 4.39 | 9.6 | 15 |
| CN(C)CCNC(=O)c1cccc2c(N)c3ccccc3nc12 | 6.1 | 5.3 | 4.6 | 27 | 8 |

Source: ChEMBL document CHEMBL1130207, “Structure-activity relationships for acridine-substituted analogues of the mixed topoisomerase I/II inhibitor N-[2-(dimethylamino)ethyl]acridine-4-carboxamide” (J Med Chem, 1997)
